Source: PubChem BioAssay (several laboratories)
OX1R antag-1 – OX1R (HCRTR1) antagonists, primary screen, fluorescence, CHO/OX1R cells, Fluo-8 calcium, orexin A; Fluo-8 calcium fluorescence; inhibition, % at 5 µM; Orexin/Hypocretin receptor type 1 (Homo sapiens), O43613; 330,000 compounds, 0.43% hits;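 active = inhibition above its plate's threshold, mean inhibition of all tested compounds on the plate plus 3 SD, cut at about 37% in these data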;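 note: 0% = orexin A challenge wells and 100% = SB-334867-A antagonist wells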
Target sequence (O43613 whole entry, looked up): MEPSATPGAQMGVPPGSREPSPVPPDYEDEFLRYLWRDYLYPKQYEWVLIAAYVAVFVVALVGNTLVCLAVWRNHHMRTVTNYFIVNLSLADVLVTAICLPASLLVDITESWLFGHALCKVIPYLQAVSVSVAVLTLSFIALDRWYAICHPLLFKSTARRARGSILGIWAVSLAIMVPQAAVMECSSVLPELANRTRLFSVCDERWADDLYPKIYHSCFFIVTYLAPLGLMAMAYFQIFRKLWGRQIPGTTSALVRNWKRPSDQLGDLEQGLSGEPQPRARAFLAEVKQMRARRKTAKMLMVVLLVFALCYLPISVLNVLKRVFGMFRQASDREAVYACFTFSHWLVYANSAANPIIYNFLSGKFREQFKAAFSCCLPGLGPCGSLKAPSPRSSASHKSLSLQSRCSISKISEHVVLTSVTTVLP
CHO parental Ca – ATP-evoked calcium signal inhibitors, parental CHO, primary screen, counter-screen for OX1R antagonist project, cell-based, fluorescence, Fluo-8 calcium dye | parental CHO-K1, ATP-induced calcium, Fluo-8 fluorescence | inhibition, % at 5.6 µM | 330,000 compounds, 0.63% hits | AID 463079, 2010;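 active = inhibition above that plate's mean sample inhibition plus 3 SD, cut at about 26% in these data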;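 note: 0% = ATP-challenged DMSO wells and 100% = DMSO wells without ATP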
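Material: parental CHO cells / Compound: single nominal dose of 5.6 µM per compound / Signal: Fluo-8 fluorescence / Replicates: singlicate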
OX1R antag-2 – antagonists of human orexin 1 receptor (OX1R); Orexin/Hypocretin receptor type 1 (Homo sapiens), O43613; OX1R-expressing cells, FRET antagonist read-out; inhibition, % at 6.6 µM; 330,000 compounds, 1.8% hits; AID 485270, 2010; in the data active = inhibition mostly above about 38%, no sharp cut-off; inactive = mostly below about 40%;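 note: 0% = agonist challenge alone and 100% = reference antagonist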
MPTP block – mitochondrial permeability transition pore inhibitors, primary screen, biochemical, isolated mouse mitochondria, absorbance. Ca2+ swelling absorbance, 30 min. inhibition, % at 10 µM. 360,000 compounds, 1.4% hits;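 active = inhibition of 50% or more, scaled per plate between neutral and stimulator controls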;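 note: 0% = DMSO wells given calcium and 100% = 1 mM EGTA wells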
GPR7 antagonist – GPR7 receptor antagonists, primary screen, cell-based, fluorescence, single concentration; 290,000 compounds, 1.1% hits; Neuropeptides B/W receptor type 1 (Homo sapiens), P48145; GPR7-expressing cells, fluorescence antagonist assay; inhibition, % at 4.4 µM; AID 1861, 2009; in the data active = inhibition above about 16%, passing the limit was not always enough;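 note: cells stimulated with the agonist NPW; 0% = agonist with vehicle and 100% = vehicle without agonist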
OX1R Fluo8 conf – OX1R (HCRTR1) antagonists, confirmation, fluorescence, CHO/OX1R cells, Fluo-8 calcium, orexin A. shares compounds with OX1R antag-1. orexin A calcium Fluo-8 fluorescence. inhibition, % at 5 µM. 1,100 compounds, 38% hits; in the data active = inhibition above about 29%;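 note: 0% = agonist challenge alone and 100% = reference antagonist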
CHO Ca triplic – ATP-evoked calcium inhibition in parental CHO, counter-screen for OX1R antagonist project, cell-based, fluorescence, CHO-K1, triplicate | shares compounds with OX1R antag-1 | ATP-induced calcium, Fluo-8 fluorescence | inhibition, % at 5.6 µM | 1,100 compounds, 9.3% hits | AID 492965, 2010;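 active = inhibition above a per-plate limit, the mean inhibition of that plate's test compounds plus 3 SD, cut at about 25% in these data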;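 note: 0% = ATP challenge with DMSO and 100% = DMSO without ATP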
OX1R HTRF confirm – OX1R (HCRTR1) antagonists, confirmation, cell-based, HTRF. OX1R-expressing cells, HTRF antagonist assay. 1,800 compounds, 49% hits. inhibition, % at 6.6 µM. AID 492964, 2010. shares compounds with OX1R antag-2; in the data active = inhibition above about 55%;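 note: CHO cells expressing OX1R stimulated with orexin A at about EC80; 0% = agonist challenge alone and 100% = reference antagonist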
CHO-K1 HTRF cnt – signal inhibition in parental CHO-K1 cells, counter-screen for OX1R antagonist project, cell-based, HTRF; shares compounds with OX1R antag-2; HTRF counterscreen; inhibition, % at 6.6 µM; 1,800 compounds, 48% hits; in the data active = inhibition above about 17%;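 note: 0% = agonist challenge with vehicle and 100% = vehicle alone without agonist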
* = called active by the depositor; nt = not tested or not shown. Shown are actives, neighbours in structure and some others; about 3.8% of the full set was active somewhere.

SMILES | OX1R antag-1 | CHO parental Ca | OX1R antag-2 | MPTP block | GPR7 antagonist | OX1R Fluo8 conf | CHO Ca triplic | OX1R HTRF confirm | CHO-K1 HTRF cnt
O=C(COC(=O)CSc1ccccc1)NNC(=O)c1ccc([N+](=O)[O-])cc1 | -10 | -5 | 47 | -1 | -8 | nt | nt | nt | nt
CCc1ccc(/C=C2/Sc3ccccc3N(CC(=O)NCC3CCCO3)C2=O)cc1 (configuration not stated) | 84* | 13 | 95* | 0 | 8 | 45* | -14 | 87* | 5
Cc1ccc(NC(=O)c2cccc(S(=O)(=O)N3CCc4ccccc4C3)c2)nc1 | 32 | -20 | 39* | -1 | nt | -6 | -12 | 36 | 4
NNC(=O)c1nc[nH]c1C(=O)Nc1ccccc1 | 25 | -21 | 51* | 2 | -18 | 8 | 17 | 23 | 3
CN(C)S(=O)(=O)N1CCCC(C(=O)c2ccc(-c3ccccc3)c(F)c2)C1 (configuration not stated) | 30 | 5 | 27 | 6 | -11 | -3 | -3 | nt | nt
O=C(COC(=O)c1cc(-c2cccc(Br)c2)nc2ccccc12)NCC1CCCO1 (configuration not stated) | 44* | -18 | 86* | 0 | -2 | 40* | -5 | 68* | 12
Cc1ccc(Cl)cc1NC(=O)Cn1nc(-c2cccs2)ccc1=O | 58* | 6 | 98* | -2 | 10 | 24 | -7 | 61* | 4
COc1cc(S(=O)(=O)N2CCCCC2)c(OC)cc1Br | -37 | -24 | 12 | -2 | -4 | nt | nt | nt | nt
O=C(Nc1cccc(S(=O)(=O)NCc2ccco2)c1)c1cc(-c2ccccc2)nc2ccccc12 | 46* | -5 | 78* | 12 | -6 | 41* | -6 | 74* | 7
CC1=CC(=O)C=C(C)C1=NOC(=O)/C=C\c1ccccc1 | -1 | -2 | 10 | 1 | 5 | nt | nt | nt | nt
CN(Cc1c(C(=O)N/N=C/c2cccs2)nnn1-c1nonc1N)c1ccccc1 | 55* | -22 | 82* | 4 | -16 | 32* | 0 | 89* | 6
Cc1ccc(OCCC(=O)N(CCC(C)C)c2c(N)n(Cc3ccccc3)c(=O)[nH]c2=O)cc1 | 37 | -13 | 26 | 1 | nt | -5 | -11 | nt | nt
CC(=O)c1cn(-c2ccc(Cl)cc2)c(=O)[nH]c1=O | 1 | -8 | -1 | 0 | -2 | nt | nt | nt | nt
Cc1cc(C)cc(CSCC(=O)N/N=C/c2ccc(OCC(=O)NCc3ccco3)cc2)c1 | 50* | -20 | 58* | 0 | 2 | 32* | -2 | 54 | 7
CC(=O)Nc1ccc(NC(=O)C(C)OC(=O)COc2ccc(Nc3ccccc3)cc2)cc1 (configuration not stated) | 41* | -10 | 31* | 1 | nt | 33* | -1 | 24 | 5
O=C(COC(=O)c1cc(-c2cccs2)nc2ccccc12)NC1CCS(=O)(=O)C1 (configuration not stated) | 42* | -6 | 84* | 2 | -10 | 33* | 8 | 84* | 6
Cc1ccc(S(=O)(=O)N(C)C[C@@H]2OCc3cn(nn3)CCCC(=O)N([C@@H](C)CO)C[C@H]2C)cc1 | nt | nt | nt | 0 | nt | nt | nt | nt | nt
CC(C)C(NC(=S)NCc1ccccc1)C(=O)O (configuration not stated) | 31 | -8 | 16 | 0 | -5 | -2 | 11 | nt | nt
Cc1ccc(NC(=O)CN2CCCC2c2cccs2)cc1S(=O)(=O)N1CCCCC1 (configuration not stated) | 43* | -6 | 30* | 0 | nt | 12 | 1 | 48 | 1
COc1ccc(CCNC(=O)COc2ccc(-c3ccc(C)cc3)cc2)cc1OC | 70* | -14 | 66* | 1 | -11 | 24 | -2 | 76* | 9
COc1ccc(NC(=O)CN2CCC(NC(=O)c3ccco3)CC2)c([N+](=O)[O-])c1 | -4 | 0 | 38 | -1 | -7 | nt | nt | nt | nt
O=C(Nc1ccc(S(=O)(=O)NCc2ccco2)cc1)c1ccc2ccccc2n1 | 30 | 20 | 45* | -1 | 1 | 37* | 7 | 66* | 10
O=C(COC(=O)c1cc([N+](=O)[O-])ccc1N1CCOCC1)NC1CCS(=O)(=O)C1 (configuration not stated) | -9 | -6 | 21 | 0 | nt | nt | nt | nt | nt
FC(F)(Cl)c1nnc2ccc(Sc3ccccn3)nn12 | -3 | -24 | 23 | -4 | 2 | nt | nt | nt | nt
COc1ccccc1NC(=O)[C@@H]1CCCN1S(=O)(=O)c1ccc(Cl)cc1 | 48* | -11 | 58* | -1 | nt | 52* | -27 | 70* | -22
SMILES | OX1R antag-1 | CHO parental Ca | OX1R antag-2 | MPTP block | GPR7 antagonist | OX1R Fluo8 conf | CHO Ca triplic | OX1R HTRF confirm | CHO-K1 HTRF cnt
CCc1ccc([C@@H]2CC=C(C(=O)O)[C@H](c3ccc(F)cc3)N2S(=O)(=O)c2ccc(C)cc2)cc1 | -6 | -16 | 16 | 1 | nt | nt | nt | nt | nt
O=C(NCc1ccccn1)c1ccc(OC2CCN(Cc3ccc(F)cc3F)CC2)cc1 | -9 | -16 | 14 | -2 | -27 | nt | nt | nt | nt
Cc1n[nH]c(C)c1Sc1ccccc1N=Cc1cc(Cl)cc([N+](=O)[O-])c1O | -4 | 16 | 35 | 37 | -8 | nt | nt | nt | nt
N#C/C(=C\Nc1ccc2c(c1)OCCO2)c1nc2ccccc2[nH]1 | 28 | -10 | 91* | 1 | -29 | 12 | -11 | 74* | 10
O=C(Nc1ccccc1)[C@@H]1CCCN1S(=O)(=O)c1ccc(Cl)cc1 | 45* | -15 | 62* | 0 | nt | 39* | -12 | 78* | 8
O=C(COC(=O)C1C2CC3OC(=O)C1C3C2)Nc1ccc(Br)cc1 (configuration not stated) | -4 | -5 | 3 | 2 | -4 | nt | nt | nt | nt
CCCn1cnc2c(=O)oc3ccccc3c21 | 3 | 11 | 31 | -2 | -12 | nt | nt | nt | nt
O=C(NCc1ccc2c(c1)OCO2)c1n[nH]c(=O)c2ccccc12 | -4 | -9 | 16 | 0 | -4 | nt | nt | nt | nt
COc1ccc(-c2sc(Nc3ccccc3)n[n+]2-c2ccc(F)cc2)c(C)c1C | -19 | -24 | 18 | 38 | 16 | nt | nt | nt | nt
Cc1ccc(OCC(O)CNC2CCCC2)c(C)c1 (configuration not stated) | nt | nt | nt | 1 | -19 | nt | nt | nt | nt
CCOC(=O)c1c(-c2ccc(C)cc2)csc1NC1=NS(=O)(=O)c2ccccc21 | -10 | -8 | 11 | 2 | -9 | nt | nt | nt | nt
CC(C)(C)[C@@H]1COC(=O)[C@H](Cc2ccc(F)cc2)C/C=C\C[C@@H](CC(=O)N(CCO)Cc2ccccc2)C(=O)N1 | 57 | -15 | 67* | -1 | nt | 22 | -18 | 72* | -3
CCC1(C)Cc2ccccc2-c2[nH][nH]c(=O)c21 (configuration not stated) | -24 | -12 | 12 | 0 | -15 | nt | nt | nt | nt
